From PubChem BioAssay
Rows were chosen to be rich in hits. Some 1.5% of all compounds tested hit in one or more screens of this group.
HNF4A DNA FP – change in binding of human HNF4 alpha to DNA. P41235. HNF4a-FITC DNA binding, fluorescence polarization, 1 h. activity change, % at 10 µM. 360,000 tested, 0.3% active. AID 1224865; in the data active = activity change above about 30%, passing the limit was not always enough
ZTA counter – counter-screen for EBNA-1 inhibitors: inhibitors of Epstein-Barr virus ZTA; ZTA-DNA binding, fluorescence polarization; AID 2234; 320,000 tested, 0.15% active; inhibition, % at 11 µM; in the data active = inhibition above about 33%
Target sequence (P03206 whole entry, looked up): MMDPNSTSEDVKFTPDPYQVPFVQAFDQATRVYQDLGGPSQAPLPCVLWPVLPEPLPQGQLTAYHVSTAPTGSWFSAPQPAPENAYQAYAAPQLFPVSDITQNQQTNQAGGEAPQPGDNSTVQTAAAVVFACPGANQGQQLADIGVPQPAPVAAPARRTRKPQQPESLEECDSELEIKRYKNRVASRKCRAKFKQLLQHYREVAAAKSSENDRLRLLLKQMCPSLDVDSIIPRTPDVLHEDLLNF
LANA-H2A inh – blocks KSHV LANA binding to histone H2A/H2B. cell-free LANA-H2A/H2B peptide, fluorescence polarization. inhibition, % (no concentration beside the values). 320,000 tested, 0.6% active; in the data active = inhibition mostly above about 10%, no sharp cut-off; inactive = mostly below about 6.7%
Bfl-1 A1 inh – inhibitors of the anti-apoptotic protein A1, read as caspase activation; caspase activation, % (concentration not given with the values); MEF A1-2A-BIM cells, Caspase-Glo 3/7 luminescence, 3 h; percent of clofoctol response, vehicle zero; AID 2462; 330,000 tested, 0.066% active;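 active = over half of replicate activation scores above 10%, or exactly half above 10 with the replicate mean above 10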
EBNA-1 inhibitor – blocks EBNA-1 binding to DNA; 300,000 tested, 0.34% active; EBNA-1 DNA binding, fluorescence polarization; inhibition, % at 14.8 µM; in the data active = inhibition above about 28%
CSN deneddyl inh – CSN deneddylation inhibition; Q92905; Purified CSN, SCF-Nedd8-OG deneddylation, fluorescence polarization; inhibition, % at 12.5 µM; 360,000 tested, 0.38% active; AID 651999;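 active = pattern-corrected inhibition above about 35%, with an unprinted fluorescence ratio check between 0.5 and 1.5, limit read from the data, passing the limit was not always enough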;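 also: 0% = enzyme with substrate and 100% = substrate without enzyme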
Target sequence (Q92905 whole entry, looked up, one chain of several): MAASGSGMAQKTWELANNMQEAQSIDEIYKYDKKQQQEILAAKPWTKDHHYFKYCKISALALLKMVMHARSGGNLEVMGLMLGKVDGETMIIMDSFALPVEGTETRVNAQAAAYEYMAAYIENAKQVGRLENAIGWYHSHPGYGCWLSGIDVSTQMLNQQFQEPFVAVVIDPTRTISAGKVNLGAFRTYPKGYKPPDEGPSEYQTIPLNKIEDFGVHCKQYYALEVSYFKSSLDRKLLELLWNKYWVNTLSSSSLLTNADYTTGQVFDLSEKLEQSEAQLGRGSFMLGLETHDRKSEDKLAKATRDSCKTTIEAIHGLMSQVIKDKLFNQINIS
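Assay system: Purified human Csn5 enzyme expressed in HEK293T cells | Amount: Enzyme 0.24 nM | Measured by: Fluorescence polarization readout | Medium: Tris/NaCl/DTT buffer, pH 7.5 | Compound dosing: One concentration, 12.5 µM, 0.25% DMSO | Times: 90 min incubation of compound, enzyme and substrate at room temperature | Control set: no-enzyme wells high, enzyme-with-substrate wells low | Read-out: % inhibition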
* marks the source's active call; other numbers are inactive results; x = no result given; + = active, no number; ! = not active in a repeat.

SMILES | HNF4A DNA FP | ZTA counter | LANA-H2A inh | Bfl-1 A1 inh | EBNA-1 inhibitor | CSN deneddyl inh
O=C(C1CC(=O)N(c2ccc(F)cc2)C1)N1CCOCC1 (stereo not drawn) | 0.9 | 8.5 | -2.0 | 0.4 | -2.2 | -2.0
O=C(NC1CCCCC1)C(c1ccc(F)cc1)N(CCc1ccccc1)C(=O)CN1C(=O)c2ccccc2S1(=O)=O (stereo not drawn) | 4.9 | -2.6 | 3.8 | 17.8* | -14.7 | 0.1
Cc1cc(C)n(CC(O)Cn2c3ccc(Br)cc3c3cc(Br)ccc32)c(=O)n1 (stereo not drawn) | 1.4 | 5.0 | 15.5* | 0.1 | 6.2 | 9.0
CC(C)=CCc1c(-c2ccc(O)cc2O)oc2c3c(cc(O)c2c1=O)OC(C)(C)C=C3 | x | -14.9 | 22.7* | 0.8 | -4.4 | x
Cc1ccc(/C=C2/NC(=O)N(Cc3ccccc3F)C2=O)s1 | 74.8 | -5.6 | 4.1 | -0.1 | 9.2 | 41.0*
CC1(C)O[C@@H]2C[C@H]3[C@@H]4C[C@H](F)C5=CC(=O)C=C[C@]5(C)[C@@]4(F)[C@@H](O)C[C@]3(C)[C@]2(C(=O)CO)O1 | -2.3 | 4.8 | 34.3*! | -0.2 | 6.0 | -1.4
Cn1nc(-c2ccc(C(=O)Nc3ccc(F)cc3)cc2)c2ccccc2c1=O | 1.0 | -18.6 | -4.1 | -0.7 | -9.9 | 44.4*
C/C=C\C=C/C(=O)Nc1cccc(C2=NOC3(C2)C[C@@H](C(N)=O)N(C(=O)/C=C/CC)C3)c1 (stereo partly drawn) | -3.9 | 8.0 | 3.8 | 0.5 | 9.5 | 3.1
CN1C(=S)N(c2cccnc2)C(=O)/C1=C\c1ccc(C(C)(C)C)cc1 | 3.5 | -3.3 | -4.0 | -0.7 | -10.9 | 6.9
O=C(C1CC(=O)N(c2ccc(Cl)cc2)C1)N1CCOCC1 (stereo not drawn) | -1.4 | -0.9 | 28.1* | -0.7 | -7.6 | -5.7
C[C@H]1CN([C@@H](C)CO)C(=O)CCCn2cc(nn2)CO[C@@H]1CN(C)C(=O)Oc1ccccc1 | -0.2 | x | x | x | x | 100.3*
O=C(O)CCc1ccc(-c2ccc(Br)cc2)n1-c1ccc(O)cc1 | 2.4 | x | -1.4 | -0.3 | x | 38.9*
O=C(C1CC(=O)N(c2ccc(Cl)cc2)C1)N1CCN(Cc2ccc3c(c2)OCO3)CC1 (stereo not drawn) | -1.6 | -5.7 | -0.1 | -0.3 | 6.4 | 6.2
O=C(CNC(=O)C1COc2ccccc2O1)Nc1ccc(F)c(F)c1 (stereo not drawn) | 6.9 | x | 3.8 | -0.1 | x | 5.1
COc1ccc(CCNC(=O)CS(=O)Cc2nc(-c3ccccc3F)oc2C)cc1OC (stereo not drawn) | -5.2 | 9.4 | 0.1 | -0.3 | -2.5 | 7.2
COc1ccc(-c2ccc3c(=O)cc(-c4ccsc4)oc3c2)cn1 | 62.8* | x | -6.6 | 1.1 | x | 104.4*
Cc1cc(C)nc(N2CCCC(C(=O)NCc3cccc(C(F)(F)F)c3)C2)n1 (stereo not drawn) | 4.7 | -11.8 | 1.7 | 0.1 | -20.6 | 2.8
O=c1c2ccc(F)cc2sn1-c1ccccc1 | 28.6* | x | x | x | x | -3.0
Cn1cc(/C=N/NC(=O)c2cc3cc(Br)ccc3o2)c2ccccc21 | 0.6 | -1.8 | -5.0 | -0.1 | 0.4 | 1.8
Nc1nc(SCc2ccc(Cl)cc2Cl)nc2nc3c(cc12)CCCC3 | 20.8 | 1.2 | -1.5 | 0.4 | 28.8* | 16.3
Cc1cccnc1NC(=O)CCC(=O)c1cccs1 | 8.5 | -17.9 | 24.7* | 0.9 | x | 10.8
Cc1cccc(/C=C\c2nc3ccccc3c(=O)[nH]2)c1 | 3.5 | 2.8 | -5.9 | -8.2 | -0.4 | -8.2
COc1ccc(Cn2c(=O)[nH]c3cc(C(=O)N4CCN(c5ccccn5)CC4)ccc3c2=O)cc1 | 0.2 | 3.2 | 1.4 | -0.1 | -0.2 | -3.5
COc1cc(/C=N/N=C(\N)c2nonc2N)ccc1O | 1.4 | 0.5 | -3.2 | -0.2 | -2.6 | -3.0
COc1cc(CNc2ccc(C)c(C)c2)cc(OC)c1OC | -2.3 | -2.7 | 5.5* | 0.9 | -15.1 | -1.0
SMILES | HNF4A DNA FP | ZTA counter | LANA-H2A inh | Bfl-1 A1 inh | EBNA-1 inhibitor | CSN deneddyl inh
C=CCn1c(SCC(=O)c2c(C)[nH]c3ccccc23)nnc1-c1ccncc1 | 4.9 | -9.3 | 7.4 | -0.1 | -2.2 | 36.1*
COc1ccc(-c2c(C#N)c(N)nc3sc(C(=O)c4ccc(C)cc4)c(N)c23)cc1 | 74.8* | 6.8 | x | 0.2 | 5.3 | 15.5
O=C1CC2(CCN1)CCN(Cc1ccccc1)CC2 | 1.8 | x | x | x | x | -0.6
Cc1ccccc1CS(=O)(=O)Cc1ccc(C(=O)NCCc2ccccc2)o1 | -0.4 | 4.6 | 14.8* | 0.4 | -5.2 | -0.1
CC1(C)Cc2c(cnn2-c2ccc(F)cc2)C(NC(=O)CCN2CCCCC2=O)C1 (stereo not drawn) | 3.5 | x | 1.6 | 0.3 | x | -1.2
CCc1ccc(-c2cc(C)no2)cc1S(=O)(=O)N1CCN(c2cc(C)ccc2C)CC1 | -3.2 | 7.3 | 4.5 | -1.0 | -16.0 | 0.7
CCC(=O)N(C)C[C@@H]1Oc2ncc(Br)cc2C(=O)N([C@@H](C)CO)C[C@H]1C | 1.1 | x | x | x | x | 3.2
O=[N+]([O-])c1ccc(NN=Cc2ccc(O)cc2)nc1 | 2.4 | x | x | x | x | 5.4
CCOCC(=O)Nc1cc([N+](=O)[O-])ccc1OC | 2.9 | 2.8 | 22.4* | 0.8 | -3.1 | -18.0
Cc1ccc(S(=O)(=O)N2CCCC(c3nc4c(nnn4Cc4ccc5c(c4)OCCO5)c(=O)[nH]3)C2)cc1 (stereo not drawn) | 2.6 | 2.7 | -3.6 | -0.7 | 7.5 | -0.6
COc1cc(/C=C2/C(=N)N3C=CSC3=NC2=O)ccc1OCCCOc1cc(C)ccc1C | 5.1 | 1.5 | -0.2 | 8.5* | 8.3 | 5.5
CS(=O)(=O)N(Cc1ccc(C(=O)NC2CCCC2)cc1)c1ccccc1 | -3.8 | 17.3 | -2.8 | 0.6 | 4.3 | -3.5
O=[N+]([O-])c1cccc(C=NNc2ccccc2)c1 | -3.5 | x | x | x | x | -0.9
COc1ccc(CCN(C)Cc2c(O)ccc3ccccc23)cc1OC | -0.2 | -5.9 | -0.9 | 1.0 | -11.9 | 3.0
Cc1cc(Br)ccc1OCC(=O)NNC(=O)c1cnccn1 | -0.4 | 11.2 | 1.0 | -0.2 | 1.0 | 2.4
O=C(NCCS(=O)(=O)N1CCN(c2cccc(Cl)c2)CC1)c1ccco1 | -0.3 | -1.5 | -0.9 | 0.8 | -6.6 | 1.4
O=C(COC(=O)c1c[nH]c(=O)[nH]c1=O)Nc1cccc([N+](=O)[O-])c1 | -2.6 | 3.3 | 0.5 | 0.6 | x | -6.2
COc1ccccc1-c1cc(C(F)(F)F)nc(S(=O)(=O)CCCC(=O)NCc2ccc(F)cc2)n1 | 6.0 | -19.2 | -0.1 | 1.0 | 1.1 | 9.4
CC(C)c1ccc(-n2cccc2/C=C2/C(=N)N3C=CSC3=NC2=O)cc1 | 51.4* | -0.2 | 4.6 | -0.2 | -3.9 | 22.1
O=C(c1ccco1)N1N=C(c2cccs2)CC1c1ccco1 (stereo not drawn) | -1.2 | 10.5 | -0.8 | -0.6 | 1.2 | -4.8
O=C1OC(c2ccccc2)=N/C1=C\C=C\c1ccccc1[N+](=O)[O-] | -0.7 | -17.6 | 12.4* | 0.2 | 0.2 | -11.2
CC(=O)c1cccc(OCC(=O)N(C)CC(=O)Nc2ccc(F)cc2)c1 | x | -4.4 | 17.3* | 0.8 | 3.1 | x
Cc1csc(NC(=O)c2cc(-c3ccco3)nc3ccccc23)n1 | -38.0 | -10.0 | -0.7 | -0.5 | -12.4 | 45.8*
